Consider two compounds from ChEMBL document CHEMBL2346548, “Design, synthesis, and structure-activity relationship studies of tryptanthrins as antitubercular agents” (J Nat Prod, 2013).

Values after ≈ are worked out from the molar mass of the structure shown. A value given as a limit tells only on which side of the number the result lay.

A short description of data set [1]: Aqueous solubility in PBS buffer at pH 7.4 by HPLC method. The class given is physicochemical. In outline: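 Compound at 200 μM final in 2% DMSO in PBS pH 7.4, shaken 24 h at room temperature; quantified by HPLC with photodiode array detection at 230 nm; duplicate, mean reported.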
The target in the next data set is CYP3A4 (Homo sapiens, UniProt P08684). Description: Inhibition of human recombinant CYP3A4 at 10 uM incubated for 30 mins at 37 degC using 7-benzyloxy-4-(trifluoromethyl)coumarin substrate. To be noted: recombinant CYP3A4, probe 7-benzyloxy-4-(trifluoromethyl)coumarin. In kind it is ADME.
CYP3A4, sequence (P08684 whole entry): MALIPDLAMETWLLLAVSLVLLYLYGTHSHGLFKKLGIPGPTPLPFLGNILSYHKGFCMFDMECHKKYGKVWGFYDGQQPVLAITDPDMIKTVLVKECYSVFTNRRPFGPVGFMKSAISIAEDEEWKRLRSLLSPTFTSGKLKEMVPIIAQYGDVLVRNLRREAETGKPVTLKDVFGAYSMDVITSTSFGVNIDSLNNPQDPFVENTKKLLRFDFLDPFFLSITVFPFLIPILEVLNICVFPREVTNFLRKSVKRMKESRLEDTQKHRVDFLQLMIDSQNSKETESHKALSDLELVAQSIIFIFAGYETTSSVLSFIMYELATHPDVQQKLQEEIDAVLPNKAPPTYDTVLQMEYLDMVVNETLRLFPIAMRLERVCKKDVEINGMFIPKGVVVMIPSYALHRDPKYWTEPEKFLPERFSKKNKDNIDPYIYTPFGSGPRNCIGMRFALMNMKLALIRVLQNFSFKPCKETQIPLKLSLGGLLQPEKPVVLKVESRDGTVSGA
The next data set addresses CYP2C19 (Homo sapiens, UniProt P33261). Description: Inhibition of human recombinant CYP2C19 at 10 uM incubated for 60 mins at 37 degC using 3-cyano-7-ethoxycoumarin substrate. The class given is ADME. Particulars: recombinant CYP2C19, probe 3-cyano-7-ethoxycoumarin.
A short description of data set [2]: Permeability across apical to basolateral side in human Caco2 cells incubated for 1 hr at 37 degC by HPLC-MS/MS method. In kind it is ADME, cell-based. Particulars: Caco-2. The method, boiled down: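 TC7 (Caco-2 subclone) monolayer; 10 μM compound in 1% DMSO in HBSS-MES pH 6.5 on apical donor side, basolateral receiver pH 7.4; shaken 1 h at 37 °C; receiver sampled, HPLC-MS/MS; duplicate means.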
(In general: Caco-2 cells form a polarised layer with tight junctions and transporters.)

Data set [3] is described as follows: Efflux ratio in human Caco2 cells incubated for 1 hr at 37 degC by HPLC-MS/MS method. The class given is ADME, cell-based. Particulars: Caco-2.
The nature of data set [4]: Half life in female rat at 56 mg/kg, po. The class given is ADME, organism-based. On the set-up: dose 56 mg/kg, route oral. Particulars: in vivo.
The test system of data set [5] is Mycobacterium tuberculosis. Description: Antitubercular activity against Mycobacterium tuberculosis H37Rv incubated at 37 degC for 7 days by microplate alamar blue assay. In kind it is functional. To be noted: for MIC: Mycobacterium tuberculosis, H37Rv, 168 h. In outline:
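Mtb H37Rv was grown in 7H9 broth with glycerol, Casitone, 10% OADC and 0.05% Tween 80 to OD600 0.4. Compounds were 2-fold serially diluted from DMSO stocks in 7H9, and wells were inoculated at 2 × 10⁵ CFU/mL. After 7 days at 37 °C, Alamar Blue was added and read after a further 24 h. MIC was the lowest concentration preventing the blue-to-pink change.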
A general note: Alamar Blue is a resazurin reagent that responds to reducing activity.

Data set [6] is described as follows: Half life in male rat at 56 mg/kg, po. In kind it is ADME, organism-based. On the set-up: dose 56 mg/kg, route oral. To be noted: in vivo.
Data set [7] in a line: Protein binding in human plasma at 10 uM incubated for 8 hrs at 37 degC by equilibrium dialysis method. Particulars: read-out: PPB (converted). In kind it is ADME, cell-free. The method, boiled down:
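Equilibrium dialysis: 10 μM compound in 1% DMSO in human plasma vs 0.05 M phosphate buffer pH 7.5 across 12–14 K cutoff membrane, at least 8 h at 37 °C; HPLC-photodiode detection at 230 nm; duplicate means.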
On the technique in general: In equilibrium dialysis only unbound substance equilibrates across the membrane.

A further data set relates to Vero. Kind of data set: Cytotoxicity against african green monkey Vero cells. The class given is cell-based, Chlorocebus sabaeus. Particulars: Chlorocebus sabaeus, Vero; read-out: IC50.
Data set [8] in a line: Metabolic stability in human liver microsomes assessed as parent compound remaining at 1 uM incubated for 1 hr by HPLC-MS/MS method. Particulars: read-out: Stability. The class given is ADME, Microsome. The method, boiled down:
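Pooled mixed-gender human liver microsomes (0.3 mg/mL protein), 1 μM compound with NADP-regenerating system in phosphate buffer pH 7.4, 1 h at 37 °C; parent measured at start and end by HPLC-MS/MS; duplicate means.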

Data set [9] in a line: Permeability across basolateral to apical side in human Caco2 cells incubated for 1 hr at 37 degC by HPLC-MS/MS method. In kind it is ADME, cell-based. Particulars: Caco-2.
Data set [10] concerns Mycobacterium tuberculosis. Kind of data set: Antitubercular activity against Mycobacterium tuberculosis H37Rv incubated at 37 degC for 14 days in presence of 40% human serum by microplate alamar blue assay. In kind it is functional. Particulars: 336 h. The method, boiled down: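 This is the MABA run in 7H9 broth containing 40% human serum. Compounds were 2-fold serially diluted, and wells were inoculated with H37Rv at 2 × 10⁵ CFU/mL. Incubation was at 37 °C for 14 days, then Alamar Blue was added. MIC was the lowest concentration preventing the blue-to-pink colour change.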

A short description of data set [11]: Solubility in simulated gastric fluid at pH 1.5 by HPLC method. In kind it is physicochemical. The method, boiled down:
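Compound at 200 μM final in 2% DMSO in simulated gastric fluid, shaken 24 h at room temperature; HPLC-photodiode array detection at 230 nm; duplicate means.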

A further data set deals with CYP2C9 (Homo sapiens, UniProt P11712). Description: Inhibition of human recombinant CYP2C9 at 10 uM incubated for 80 mins at 37 degC using 7-methoxy-4-trifluoromethylcoumarin substrate. In kind it is ADME. To be noted: recombinant CYP2C9, probe 7-methoxy-4-trifluoromethylcoumarin.
CYP2C9, sequence (P11712 whole entry): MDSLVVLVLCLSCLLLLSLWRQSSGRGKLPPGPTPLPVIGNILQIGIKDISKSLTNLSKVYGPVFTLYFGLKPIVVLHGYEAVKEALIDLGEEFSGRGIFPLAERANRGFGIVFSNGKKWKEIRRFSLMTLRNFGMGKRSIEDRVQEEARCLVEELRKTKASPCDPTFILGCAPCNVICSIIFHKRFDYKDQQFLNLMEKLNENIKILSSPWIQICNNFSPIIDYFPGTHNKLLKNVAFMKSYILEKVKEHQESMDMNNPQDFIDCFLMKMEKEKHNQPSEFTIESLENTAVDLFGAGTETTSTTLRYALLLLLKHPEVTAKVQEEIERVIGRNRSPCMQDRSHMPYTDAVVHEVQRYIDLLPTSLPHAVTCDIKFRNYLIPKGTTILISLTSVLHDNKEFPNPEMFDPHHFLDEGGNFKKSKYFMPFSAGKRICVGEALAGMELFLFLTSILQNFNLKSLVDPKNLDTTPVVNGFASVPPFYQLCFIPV
A short description of data set [12]: Solubility in simulated intestinal fluid at pH 7.6 by HPLC method. The class given is physicochemical. In outline:
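Simulated intestinal fluid medium; each analogue 200 μM final in 2% DMSO, shaken 24 h at room temperature, then HPLC with photodiode array read at 230 nm; duplicate, means given.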

Data set [13] is described as follows: Distribution coefficient, log D of the compound between n-octanol and PBS buffer at pH 7.4 incubated for 1 hr by shake flask method. The class given is physicochemical. In outline: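 Partition between n-octanol and PBS pH 7.4 after 1 h shaking at room temperature; phases analysed by HPLC with photodiode detection; logD = log10 of organic/aqueous amount.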

A short description of data set [14]: Oral bioavailability in Sprague-Dawley rat at 20 mg/kg. In kind it is ADME, organism-based. Particulars: in vivo.
A short description of data set [15]: Elimination half life in Sprague-Dawley rat at 5 mg/kg, iv. To be noted: in vivo, read-out: beta t1/2 (converted). On the set-up: dose 5 mg/kg, route intravenous. The class given is ADME, organism-based. In outline:
(§1)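 Male Sprague-Dawley rats (n = 3), single 5 mg/kg iv dose as solution in PEG300/DMSO 50:50; plasma sampled 0.083–24 h, LC-MS bioanalysis; noncompartmental analysis, means.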

The nature of data set [16]: AUC (0 to infinity) in Sprague-Dawley rat at 20 mg/kg, po. In kind it is ADME, organism-based. On the set-up: time infinity, dose 20 mg/kg, route oral. Particulars: plasma.
Data set [17] is described as follows: Tmax in C57BL/6 mouse at 40 mg/kg, po. On the set-up: dose 40 mg/kg, route oral. Particulars: in vivo. In kind it is ADME, organism-based. The method, boiled down:
(§2)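 Female C57BL/6 mice, single 40 mg/kg oral gavage; three mice per time point; plasma at 30 min to 24 h, LC-MS; noncompartmental parameters reported as means.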

A short description of data set [18]: Cmax in C57BL/6 mouse at 40 mg/kg, po. The class given is ADME, organism-based. On the set-up: dose 40 mg/kg, route oral. Particulars: in vivo. In outline: as §2
The nature of data set [19]: AUC (0 to infinity) in C57BL/6 mouse at 40 mg/kg, po. In kind it is ADME, organism-based. On the set-up: dose 40 mg/kg, route oral, time infinity. To be noted: plasma.
A short description of data set [20]: Tmax in Sprague-Dawley rat at 20 mg/kg, po. In kind it is ADME, organism-based. On the set-up: dose 20 mg/kg, route oral. To be noted: in vivo.
For data set [21], the system named is Mycobacterium tuberculosis. Description: Antitubercular activity against non-replicating Mycobacterium tuberculosis H37Rv incubated for 10 days by LORA method. Particulars: 240 h. The class given is functional. In outline:
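H37Rv carrying pFCA-luxAB was adapted to low oxygen by gradual self-depletion in a sealed, slowly stirred flask. It was then exposed to compounds for 10 days under anaerobic conditions. Cultures recovered for 28 h in ambient oxygen before n-decanal substrate was added and luminescence read. MIC was the lowest concentration giving a 90% reduction in luminescence versus untreated controls.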

Data set [22] can be described thus: Clearance in Sprague-Dawley rat at 5 mg/kg, iv. The class given is ADME, organism-based. On the set-up: dose 5 mg/kg, route intravenous. Particulars: in vivo. In outline:
as §1

The nature of data set [23]: AUC (0 to infinity) in Sprague-Dawley rat at 5 mg/kg, iv. The class given is ADME, organism-based. On the set-up: time infinity, dose 5 mg/kg, route intravenous. Particulars: plasma.
Data set [24] is described as follows: Half life in Sprague-Dawley rat at 20 mg/kg, po. In kind it is ADME, organism-based. On the set-up: dose 20 mg/kg, route oral. Particulars: in vivo.
Data set [25] can be described thus: Cmax in Sprague-Dawley rat at 20 mg/kg, po. In kind it is ADME, organism-based. On the set-up: dose 20 mg/kg, route oral. To be noted: in vivo.
Data set [26] is described as follows: Volume of distribution in Sprague-Dawley rat at 5 mg/kg, iv. In kind it is ADME, organism-based. On the set-up: dose 5 mg/kg, route intravenous. Particulars: in vivo. In outline:
as §1

CYP2C19, sequence (P33261 whole entry): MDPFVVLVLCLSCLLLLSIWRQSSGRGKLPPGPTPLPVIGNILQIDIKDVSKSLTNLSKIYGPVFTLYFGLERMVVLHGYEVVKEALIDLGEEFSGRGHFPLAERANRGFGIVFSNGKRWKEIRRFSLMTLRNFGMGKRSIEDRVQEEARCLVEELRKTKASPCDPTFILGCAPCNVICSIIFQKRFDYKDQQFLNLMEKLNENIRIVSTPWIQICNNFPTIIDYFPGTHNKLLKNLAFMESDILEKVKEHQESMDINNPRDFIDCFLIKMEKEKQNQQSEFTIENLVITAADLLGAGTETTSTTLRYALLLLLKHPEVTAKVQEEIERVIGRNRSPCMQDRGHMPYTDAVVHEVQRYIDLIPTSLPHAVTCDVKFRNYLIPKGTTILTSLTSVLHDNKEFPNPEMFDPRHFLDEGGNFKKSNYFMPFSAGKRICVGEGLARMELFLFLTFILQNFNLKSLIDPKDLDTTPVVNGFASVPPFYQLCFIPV

In the case of `O=C1c2ccccc2-n2c1nc1ccccc1c2=O` [TRYPTANTHRIN], the solubility is 5.4 µM (≈ 1.34 µg/mL) in [1] (buffer), 11.7 µM (≈ 2.9 µg/mL) in data set [11] and 12.9 µM (≈ 3.2 µg/mL) in data set [12]. Besides, the inhibition at 0.5 h, 10 µM at CYP3A4 worked out at 12%. Moreover, the inhibition at 1 h, 10 µM at CYP2C19 came to 9%. Also, the Papp A→B at 1 h in [2] worked out at 60.1 ×10⁻⁶ cm/s. The efflux ratio at 1 h in data set [3] is greater than 1. Also, the values for the half-life in data set [4] and in [6] were 4.35 h and 5.6 h, respectively. The same compound returned an MBC90 in [5] of 1 µg/mL (≈ 4.03 µM). Moreover, the values for the MIC in data set [5] and in data set [10] were 1 µg/mL (≈ 4.03 µM) and 1 µg/mL, respectively. The fraction unbound at 8 h, 10 µM in data set [7] was 0.041. In addition, in the data set with Vero, the IC50 was greater than 8 µg/mL. Also, the remaining at 1 h, 1 µM in [8] is 15%. In addition, the Papp B→A at 1 h in data set [9] was determined as 22.5 ×10⁻⁶ cm/s. Further, on CYP2C9, the inhibition at 80 min, 10 µM came out at 25%. In [13], this compound displayed a logD at 1 h of 2.29.

The compound `O=C1c2cc(C(=O)N3CCCCC3)ccc2-n2c1nc1ccccc1c2=O` showed a bioavailability in data set [14] of 3.16%. Moreover, the half-life in data set [15] was 0.88 h; in data set [24], 7.34 h. Moreover, the AUC(0-inf) worked out at 140 ng·h/mL in data set [16], 1300 ng·h/mL in [19] and 1070 ng·h/mL in data set [23]. Also, the solubility is 16.3 µM (≈ 5.86 µg/mL) in [1] (PBS buffer, read-out: solubility); 10.2 µM (≈ 3.67 µg/mL) in data set [11]; 27.5 µM (≈ 9.88 µg/mL) in [12]. Also, the Tmax in data set [17] was found to be 2 h; in data set [20] it was 1 h. In addition, the Cmax in [18] is 112 ng/mL; in data set [25], 30 ng/mL. The same compound showed a Papp A→B at 1 h in data set [2] of 59.9 ×10⁻⁶ cm/s. In addition, the efflux ratio at 1 h in data set [3] was greater than 1. The compound also yielded an MIC90 in [21] greater than 10 µg/mL. For the same compound, the results for the MIC in [5] and in [10] were 0.25 µg/mL (≈ 0.696 µM) and 2 µg/mL, respectively. Moreover, in data set [7], the fraction unbound at 8 h, 10 µM is 0.011. In addition, in the data set on Vero, the IC50 was greater than 10 µg/mL. In addition, in data set [22], the clearance was 81 mL/min/kg. In addition, in data set [8], the remaining at 1 h, 1 µM was 105%. The compound also returned a Papp B→A at 1 h in data set [9] of 26 ×10⁻⁶ cm/s. This compound also returned a Vd in [26] of 6.21 L/kg.

As a reminder, the solubility is how much of the substance goes into solution per volume. Broadly, the inhibition is how much of the control response was suppressed. What is called Papp A→B is the apparent permeability from the apical to the basolateral side of a cell layer. The efflux ratio is a quotient of directional permeabilities that is used to spot active efflux. As usually defined, the MIC is the lowest concentration that inhibits growth of the organism. For orientation: IC50 means the point on the concentration scale where inhibition reaches its midpoint. As usually defined, the Papp B→A is the apparent permeability from the basolateral to the apical side of a cell layer. In general, logD refers to the decadic logarithm of the distribution of all forms, ionised or not, between an organic phase and buffer at a given pH. The term bioavailability denotes dose-corrected exposure relative to a reference, in per cent. Usually AUC(0-inf) stands for total exposure, with the tail of the curve extrapolated. Usually Tmax stands for the time at which the peak concentration occurs. The Cmax is the highest concentration seen after dosing. As a reminder, the MIC90 is the lowest concentration that inhibits either 90% of growth or 90% of the strains tested, depending on the study. A word on the clearance: it is a measure of how efficiently the substance is removed, as volume per time. What is called Vd is the apparent volume that relates the amount in the body to the concentration in plasma or blood.
